{"data": "Assay results pooled from the literature"}
{"Compound": "O=C(O)CN1C(=O)/C(=C/c2ccc(-c3ccc(N(c4ccccc4)c4ccccc4)cc3)c3ccccc23)SC1=S", "target or system": "Streptococcus mutans", "assay": "microbial killing, broth dilution", "test system": "ATCC25175", "measurement": "MBC", "result": "> 1000 µg/mL"}
{"Compound": "COc1ccc2occ(/C=C/c3cc(OC)c(OC)c(OC)c3)c(=O)c2c1", "target or system": "HSC-2", "assay": "cell growth or viability, MTT", "conditions": "21 h", "measurement": "CC50", "result": "5.1 µM"}
{"Compound": "COc1ccc(NC(=O)c2c(Nc3ccccc3)sc(C#N)c2NC(=O)CNc2ccc([N+](=O)[O-])cc2)cc1", "target or system": "HCT-116", "assay": "cell growth or viability, SRB", "conditions": "10 nM, 48 h", "measurement": "viability", "result": "92.4%"}
{"Compound": "O=C(O)CN1C(=O)/C(=C/c2ccc(-c3ccc(N(c4ccccc4)c4ccccc4)cc3)cc2)NC1=S", "target or system": "Streptococcus mutans", "assay": "microbial growth, broth dilution", "test system": "ATCC25175", "measurement": "MIC", "result": "62.5 µg/mL"}
{"Compound": "COc1ccc(NC(=O)c2c(Nc3ccccc3)sc(C#N)c2NC(=O)CNc2ccc(Br)cc2)cc1", "target or system": "HCT-116", "assay": "cell growth or viability, SRB", "conditions": "1 nM, 48 h", "measurement": "viability", "result": "101%"}
{"Compound": "O=C(O)CN1C(=O)/C(=C/c2ccc(-c3ccc(N(c4ccccc4)c4ccccc4)cc3)cc2)SC1=S", "target or system": "Streptococcus pyogenes", "assay": "microbial growth, broth dilution", "test system": "ATCC19615", "measurement": "MIC", "result": "15.6 µg/mL"}
{"Compound": "c1ccc(-c2nc3n(c2-c2ccncc2)CCC3)nc1", "target or system": "Leishmania infantum", "assay": "parasite growth", "conditions": "intracellular, amastigote", "measurement": "IC50", "result": "> 64 µM"}
{"Compound": "COc1ccc(NC(=O)c2c(Nc3ccccc3)sc(C(=O)NN=Cc3ccc(Cl)cc3)c2NC(C)=O)cc1", "target or system": "HCT-116", "assay": "cell growth or viability, SRB", "conditions": "100 µM, 48 h", "measurement": "viability", "result": "50.9%"}
{"Compound": "Cc1ccc2nc(-c3ccccc3)c(CNc3ccc(F)cc3)n2c1", "target or system": "Leishmania infantum", "assay": "parasite growth", "conditions": "intracellular, amastigote", "measurement": "IC50", "result": "> 64 µM"}
{"Compound": "COc1ccc(NC(=O)c2c(Nc3ccccc3)sc(C(=O)NN=Cc3ccc(C)cc3)c2NC(C)=O)cc1", "target or system": "HCT-116", "assay": "cell growth or viability, SRB", "conditions": "0.1 µM, 48 h", "measurement": "viability", "result": "80.5%"}
{"Compound": "NC(=O)N1c2ccccc2C=Cc2ccccc21", "assay": "MES seizures", "test system": "rat", "conditions": "oral", "measurement": "ED50", "result": "10.9 mg/kg"}
{"Compound": "O=C1NC(=S)S/C1=C\\c1ccc(-c2ccc(N(c3ccccc3)c3ccccc3)cc2)c2ccccc12", "target or system": "Streptococcus pyogenes", "assay": "microbial killing, broth dilution", "test system": "ATCC19615", "measurement": "MBC", "result": "> 1000 µg/mL"}
{"Compound": "COc1ccc2occ(/C=C/c3ccc(O)cc3)c(=O)c2c1", "target or system": "HSC-2", "assay": "cell growth or viability, MTT", "conditions": "7 h", "measurement": "CC50", "result": "5.5 µM"}
{"Compound": "COc1cccnc1-c1nc2ccccn2c1N(C)c1ccc(F)cc1", "target or system": "Leishmania infantum", "assay": "parasite growth", "conditions": "intracellular, amastigote", "measurement": "EC50", "result": "1.58 µM"}
{"Compound": "COc1ccc(NC(=O)c2c(Nc3ccccc3)sc(C(=O)NN=Cc3ccc(OC)c(O)c3)c2NC(C)=O)cc1", "target or system": "HCT-116", "assay": "cell growth or viability, SRB", "conditions": "10 µM, 48 h", "measurement": "viability", "result": "35.6%"}
{"Compound": "Fc1ccc(Nc2c(-c3ccc(F)cn3)nc3ccccn23)cc1", "target or system": "Leishmania infantum", "assay": "parasite growth", "conditions": "5 days, intracellular, amastigote", "measurement": "EC50", "result": "12.6 µM"}
{"Compound": "COc1ccc(C=NNC(=O)c2sc(Nc3ccccc3)c(C(=O)Nc3ccc(OC)cc3)c2NC(C)=O)cc1", "target or system": "HCT-116", "assay": "cell growth or viability, SRB", "conditions": "10 nM, 48 h", "measurement": "viability", "result": "86.1%"}
{"Compound": "COc1cccnc1-c1nc2ccccn2c1Nc1ccc(F)cc1", "target or system": "Leishmania infantum", "assay": "parasite growth", "conditions": "5 days, intracellular, amastigote", "measurement": "EC50", "result": "31.6 µM"}
{"Compound": "O=C(O)CN1C(=O)/C(=C/c2c3ccccc3c(-c3ccc(N(c4ccccc4)c4ccccc4)cc3)c3ccccc23)SC1=S", "target or system": "Streptococcus mutans", "assay": "microbial growth, broth dilution", "test system": "ATCC25175", "measurement": "MIC", "result": "> 1000 µg/mL"}
{"Compound": "CS(=O)(=O)c1ccc2nc(-c3ccccn3)c(Nc3ccc(F)cc3)n2c1", "target or system": "Leishmania infantum", "assay": "parasite growth", "conditions": "intracellular, amastigote", "measurement": "IC50", "result": "32.5 µM"}
{"Compound": "O=C1NC(=S)S/C1=C\\c1ccc(-c2ccc(N(c3ccccc3)c3ccccc3)cc2)cc1", "target or system": "Streptococcus pyogenes", "assay": "microbial killing, broth dilution", "test system": "ATCC19615", "measurement": "MBC", "result": "> 1000 µg/mL"}
{"Compound": "CC(=O)N(c1ccc(F)cc1)c1c(-c2ccccn2)nc2ccccn12", "target or system": "Leishmania infantum", "assay": "parasite growth", "conditions": "intracellular, amastigote", "measurement": "IC50", "result": "> 64 µM"}
{"Compound": "O=C1NC(=S)N/C1=C\\c1ccc(-c2ccc(N(c3ccccc3)c3ccccc3)cc2)cc1", "target or system": "Streptococcus mutans", "assay": "microbial killing, broth dilution", "test system": "ATCC25175", "measurement": "MBC", "result": "> 1000 µg/mL"}
{"Compound": "CNC(=O)c1cc(Oc2ccc(NC(=O)Nc3ccc(Cl)c(C(F)(F)F)c3)cc2)ccn1", "target or system": "HCT-116", "assay": "cell growth or viability, SRB", "conditions": "1 nM, 48 h", "measurement": "viability", "result": "100%"}
{"Compound": "Cc1cccc(-c2c(-c3ccccn3)nc3n2CCC3)c1", "target or system": "Leishmania infantum", "assay": "parasite growth", "conditions": "5 days, intracellular, amastigote", "measurement": "EC50", "result": "0.631 µM"}
{"Compound": "COc1ccc(/C=C/c2coc3ccc(OC)cc3c2=O)cc1", "target or system": "HSC-2", "assay": "cell growth or viability, MTT", "conditions": "21 h", "measurement": "CC50", "result": "2.5 µM"}
{"Compound": "COc1ccc(NC(=O)c2c(Nc3ccccc3)sc(C#N)c2NC(=O)CNc2ccc(Cl)cc2)cc1", "target or system": "HCT-116", "assay": "cell growth or viability, SRB", "conditions": "1 µM, 48 h", "measurement": "viability", "result": "60.1%"}
